These results are taken from ChEMBL document CHEMBL4321823, “Benzyl Phenylsemicarbazides: A Chemistry-Driven Approach Leading to G Protein-Biased Dopamine D4 Receptor Agonists with High Subtype Selectivity” (J Med Chem, 2019).

The structures appear in SMILES notation. pEC50, pIC50, pKi: −log10 of the molar value.

By pKi is commonly meant the negative decadic logarithm of the Ki, by convention in mol/L. In general, pEC50 refers to the negative decadic logarithm of the EC50, by convention in mol/L. Higher therefore signals a small EC50. The term pIC50 denotes the negative decadic logarithm of the IC50, by convention in mol/L.

The target of test [1] is T1, D(4) dopamine receptor (Homo sapiens, UniProt P21917).
T1 sequence (P21917 whole entry): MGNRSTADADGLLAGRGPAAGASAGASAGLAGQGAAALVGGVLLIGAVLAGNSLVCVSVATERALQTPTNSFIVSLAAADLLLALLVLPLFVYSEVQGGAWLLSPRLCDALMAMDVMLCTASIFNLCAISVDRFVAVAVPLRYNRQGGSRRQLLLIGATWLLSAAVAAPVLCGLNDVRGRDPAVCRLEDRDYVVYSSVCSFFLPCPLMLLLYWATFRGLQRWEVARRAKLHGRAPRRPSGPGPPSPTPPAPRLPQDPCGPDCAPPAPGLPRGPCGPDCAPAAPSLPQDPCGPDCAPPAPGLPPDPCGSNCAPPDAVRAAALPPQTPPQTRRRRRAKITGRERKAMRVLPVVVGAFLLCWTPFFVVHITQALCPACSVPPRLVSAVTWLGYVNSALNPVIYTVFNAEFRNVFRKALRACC
Kind of test: Displacement of [3H] Spiperone from human D4.4 receptor expressed in CHO cells by competitive radioligand binding assay. It counts as cell-based. A general note: Loss of bound radioactivity is the signal in a displacement assay; it reports binding, not function.

The species entered for test [2] is Homo sapiens. The test is described as follows: Selectivity index, ratio of Ki for displacement of [3H] Spiperone from human D2L receptor expressed in CHO cells to Ki for displacement of [3H] Spiperone from human D4.4 receptor expressed in CHO cells. The format is cell-based. The gist of the method:
(§1)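 Competition binding against [3H]spiperone on membranes of CHO cells stably expressing cloned human D2L, D2S, D3 or D4.4 receptors. Ki from monophasic curve fits; mean ± SEM of three to seven experiments, each in triplicate. Selectivity calculated as Ki(D2L, D2S or D3) divided by Ki(D4.4).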

Test [3] is filed under the species Homo sapiens. Kind of test: Selectivity index, ratio of Ki for displacement of [3H] Spiperone from human D2S receptor expressed in CHO cells to Ki for displacement of [3H] Spiperone from human D4.4 receptor expressed in CHO cells. It counts as cell-based. The gist of the method:
as §1

The target in test [4] is Beta-1 adrenergic receptor (Homo sapiens, UniProt P08588). The test is described as follows: Displacement of [3H] CGP12177 from beta1 adrenergic receptor (unknown origin).
In test [5] the target is Beta-2 adrenergic receptor (Homo sapiens, UniProt P07550). Kind of test: Displacement of [3H] CGP12177 from beta2 adrenergic receptor (unknown origin).
Test [6] deals with Kappa-type opioid receptor (Homo sapiens, UniProt P41145). Kind of test: Displacement of [3H] diprenorphine from kappa opioid receptor (unknown origin). The gist of the method:
(§2)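 Radioligand competition binding; Ki given as mean ± SD from two individual experiments, each run in triplicate.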

The target in a further test is Mu-type opioid receptor (Homo sapiens, UniProt P35372). The test is described as follows: Displacement of [3H] diprenorphine from mu opioid receptor (unknown origin). The gist of the method:
as §2

The target of test [7] is T2, Muscarinic acetylcholine receptor M2 (Homo sapiens, UniProt P08172).
T2 sequence (P08172 whole entry): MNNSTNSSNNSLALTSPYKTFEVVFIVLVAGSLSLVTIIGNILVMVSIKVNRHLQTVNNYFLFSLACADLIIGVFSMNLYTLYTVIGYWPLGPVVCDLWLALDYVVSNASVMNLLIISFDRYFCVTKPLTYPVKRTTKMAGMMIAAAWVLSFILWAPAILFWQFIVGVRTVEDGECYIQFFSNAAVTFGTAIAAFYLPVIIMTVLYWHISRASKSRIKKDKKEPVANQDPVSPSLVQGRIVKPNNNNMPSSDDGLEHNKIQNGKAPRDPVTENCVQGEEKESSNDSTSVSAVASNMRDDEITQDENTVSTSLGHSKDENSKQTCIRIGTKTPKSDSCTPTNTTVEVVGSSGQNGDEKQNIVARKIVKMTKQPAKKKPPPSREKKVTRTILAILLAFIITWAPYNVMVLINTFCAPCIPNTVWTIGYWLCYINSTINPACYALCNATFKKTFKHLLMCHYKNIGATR
Kind of test: Displacement of [3H] NMS from muscarinic M2 receptor (unknown origin). The gist of the method:
as §2

Test [8] deals with T3, 5-hydroxytryptamine receptor 1A (Homo sapiens, UniProt P08908).
T3 sequence (P08908 whole entry): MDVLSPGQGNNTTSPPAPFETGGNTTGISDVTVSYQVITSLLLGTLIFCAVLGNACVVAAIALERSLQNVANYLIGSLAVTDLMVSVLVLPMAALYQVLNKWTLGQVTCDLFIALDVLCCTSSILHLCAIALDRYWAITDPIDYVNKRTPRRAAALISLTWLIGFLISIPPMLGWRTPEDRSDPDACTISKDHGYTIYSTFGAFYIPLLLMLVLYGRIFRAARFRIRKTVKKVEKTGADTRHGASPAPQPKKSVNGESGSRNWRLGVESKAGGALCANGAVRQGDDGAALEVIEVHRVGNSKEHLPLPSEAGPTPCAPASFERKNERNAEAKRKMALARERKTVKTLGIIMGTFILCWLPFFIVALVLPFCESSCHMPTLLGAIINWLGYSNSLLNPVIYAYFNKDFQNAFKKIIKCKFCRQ
Kind of test: Displacement of [3H] WAY100635 from 5HT1A receptor (unknown origin). A digest of the protocol: as §2

For test [9], the target named is T1, D(4) dopamine receptor. It counts as cell-based, HEK293.
Test [10] deals with T1, D(4) dopamine receptor. The test is described as follows: Antagonist activity at […] D4 receptor (unknown origin) expressed in HEK293 cells co-expressing beta-arrestin2 assessed as inhibition of quinpirole-induced beta-arrestin2 recruitment preincubated for 30 mins followed by quinpirole addition and further incubated for 6 hrs by Path-Hunter assay. It counts as cell-based. A general note: Activated receptors often draw arrestin, which recruitment assays turn into a signal.

Kappa-type opioid receptor, sequence (P41145 whole entry): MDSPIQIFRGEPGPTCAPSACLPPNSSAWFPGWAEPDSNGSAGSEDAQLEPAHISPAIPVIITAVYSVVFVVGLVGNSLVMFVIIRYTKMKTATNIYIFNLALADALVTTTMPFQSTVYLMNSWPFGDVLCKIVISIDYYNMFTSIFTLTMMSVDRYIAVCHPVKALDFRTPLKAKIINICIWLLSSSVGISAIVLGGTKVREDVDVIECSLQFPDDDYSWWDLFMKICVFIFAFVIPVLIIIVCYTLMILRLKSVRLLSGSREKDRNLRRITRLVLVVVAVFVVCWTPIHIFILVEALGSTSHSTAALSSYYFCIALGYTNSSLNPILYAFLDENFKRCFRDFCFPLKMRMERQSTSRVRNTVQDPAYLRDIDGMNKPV
Beta-1 adrenergic receptor, sequence (P08588 whole entry): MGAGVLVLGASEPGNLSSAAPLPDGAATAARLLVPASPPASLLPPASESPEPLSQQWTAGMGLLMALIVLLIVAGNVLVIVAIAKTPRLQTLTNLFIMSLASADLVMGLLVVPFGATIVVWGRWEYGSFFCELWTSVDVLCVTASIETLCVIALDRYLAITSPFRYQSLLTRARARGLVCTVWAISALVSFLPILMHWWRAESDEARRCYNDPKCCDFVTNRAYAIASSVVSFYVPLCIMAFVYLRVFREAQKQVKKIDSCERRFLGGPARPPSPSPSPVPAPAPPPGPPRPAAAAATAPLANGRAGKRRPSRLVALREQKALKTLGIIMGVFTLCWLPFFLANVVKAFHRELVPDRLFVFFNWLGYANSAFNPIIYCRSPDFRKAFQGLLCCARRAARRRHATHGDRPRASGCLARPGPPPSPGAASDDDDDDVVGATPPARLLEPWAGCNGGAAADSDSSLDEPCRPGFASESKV
Mu-type opioid receptor, sequence (P35372 whole entry): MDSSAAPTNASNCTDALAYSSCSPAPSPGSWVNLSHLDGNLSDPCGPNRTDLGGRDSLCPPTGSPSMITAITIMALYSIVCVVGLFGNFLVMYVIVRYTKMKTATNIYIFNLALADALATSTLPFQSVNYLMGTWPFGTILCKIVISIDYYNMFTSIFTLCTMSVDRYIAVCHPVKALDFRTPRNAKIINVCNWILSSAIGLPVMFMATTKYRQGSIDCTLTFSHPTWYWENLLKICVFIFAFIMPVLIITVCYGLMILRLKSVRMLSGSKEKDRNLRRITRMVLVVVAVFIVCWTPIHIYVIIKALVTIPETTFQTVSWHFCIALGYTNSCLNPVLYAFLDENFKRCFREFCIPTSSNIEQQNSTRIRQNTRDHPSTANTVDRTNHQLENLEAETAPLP
Beta-2 adrenergic receptor, sequence (P07550 whole entry): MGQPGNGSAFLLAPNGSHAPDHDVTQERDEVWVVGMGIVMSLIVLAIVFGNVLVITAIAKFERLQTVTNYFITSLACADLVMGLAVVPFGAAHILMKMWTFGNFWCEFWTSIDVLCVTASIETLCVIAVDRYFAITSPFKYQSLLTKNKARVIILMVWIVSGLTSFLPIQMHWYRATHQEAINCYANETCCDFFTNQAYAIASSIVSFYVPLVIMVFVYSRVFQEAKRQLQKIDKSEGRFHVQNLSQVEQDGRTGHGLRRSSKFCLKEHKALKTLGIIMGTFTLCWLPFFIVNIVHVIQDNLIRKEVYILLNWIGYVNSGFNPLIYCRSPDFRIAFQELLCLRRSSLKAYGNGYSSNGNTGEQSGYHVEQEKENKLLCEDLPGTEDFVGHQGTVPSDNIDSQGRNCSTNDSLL

Take `COc1ccccc1N1CCN(CCCNC(=O)NN(Cc2ccc(F)cc2)c2ccccc2)CC1`: the pKi on D(4) dopamine receptor [1] was 9.26; in test [4] it was less than 4.30; in test [5] it was 5.35; in [6], 5.37; at Mu-type opioid receptor it was 5.64; in test [7], 4.77. The compound also showed a negative-log Ki (pKi) in test [8] of 7.47. The Ratio Ki was 250 in the test listed under Homo sapiens [2] and 200 in the test listed under Homo sapiens [3]. This compound showed a negative-log EC50 (pEC50) on D(4) dopamine receptor [9] of 6.30. On D(4) dopamine receptor [10], the pIC50 is 6.21.
